Data published in article PMC10694825 (The journal of physical chemistry. B, 2023).
Substitutions are numbered along the chain they refer to. Like-named read-outs stand apart in the source and are kept apart here.

How the values were obtained:
TCPTP [1] = target: T1, TCPTP (Homo sapiens, UniProt P17706); assay: pNPP enzyme kinetics, inhibition by amorphadiene; format: biochemical; details: read-out: IC50 for TCPTP; wild type, pNPP substrate, this study
T1 sequence (P17706 1-317): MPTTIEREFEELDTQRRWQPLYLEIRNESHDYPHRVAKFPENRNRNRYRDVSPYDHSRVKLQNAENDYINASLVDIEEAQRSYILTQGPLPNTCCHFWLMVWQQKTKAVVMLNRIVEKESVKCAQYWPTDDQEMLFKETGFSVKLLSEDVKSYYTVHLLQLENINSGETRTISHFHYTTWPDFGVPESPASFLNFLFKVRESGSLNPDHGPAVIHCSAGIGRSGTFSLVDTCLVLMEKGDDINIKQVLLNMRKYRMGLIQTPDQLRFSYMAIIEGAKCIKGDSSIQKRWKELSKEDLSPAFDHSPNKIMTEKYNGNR
Summary of the method: (§1)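 Truncated enzymes (PTP1B 1–351, TCPTP 1–317) expressed in E. coli BL21(DE3), purified by Ni-affinity and anion-exchange. Reactions held 50 nM enzyme, 50 μg/mL BSA and terpenoid at 0.5–500 μM in 50 mM HEPES pH 7.3 with 10% DMSO for 1 h at 22 °C. 20 mM pNPP started the reaction; A405 read every 30 s over 8 min. Initial rates came from a standard curve, and IC50 from a Hill-equation fit. Selectivity was taken as the TCPTP/PTP1B IC50 ratio.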

PTP1B M282K = target: T2, PTP1B M282K (Homo sapiens, UniProt P18031, M282K); assay: pNPP enzyme kinetics, M282K variant; format: biochemical; details: PTP1B M282K vs wild type
T2 sequence (P18031 1-321 M282K): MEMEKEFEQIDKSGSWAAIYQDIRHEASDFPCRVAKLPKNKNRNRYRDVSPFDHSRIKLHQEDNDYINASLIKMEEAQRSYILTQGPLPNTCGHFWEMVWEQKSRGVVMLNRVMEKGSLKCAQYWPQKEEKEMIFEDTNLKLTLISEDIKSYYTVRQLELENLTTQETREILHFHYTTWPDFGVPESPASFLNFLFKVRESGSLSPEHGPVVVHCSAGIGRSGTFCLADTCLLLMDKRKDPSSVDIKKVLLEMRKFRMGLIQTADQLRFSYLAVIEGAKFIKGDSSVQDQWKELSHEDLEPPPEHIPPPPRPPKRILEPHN
Summary of the method: (§2)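 Catalytic-domain constructs (PTP1B 1–351, TCPTP 1–317), with mutations made by Gibson assembly, expressed in E. coli BL21(DE3) and purified by Ni-affinity then anion exchange. Enzyme at 50 nM with 50 μg/mL BSA and test compound (0.5–500 μM) in 50 mM HEPES pH 7.3 with 10% DMSO, preincubated 1 h at 22 °C. Started with 20 mM pNPP; A405 read every 30 s for 8 min. IC50 from a Hill fit of initial rates.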

PTP1B L158F = target: T3, PTP1B L158F (Homo sapiens, UniProt P18031, L158F); assay: pNPP enzyme kinetics, L158F variant; format: biochemical; details: PTP1B L158F vs wild type
T3 sequence (P18031 1-321 L158F): T2 sequence (P18031 1-321 M282K) with L158F, K282M

PTP1B [2] = target: T4, PTP1B (Homo sapiens, UniProt P18031); details: MD simulation, cited from earlier work
T4 sequence (P18031 1-321): T2 sequence (P18031 1-321 M282K) with K282M

TCPTP K280M = target: T5, TCPTP K280M (Homo sapiens, UniProt P17706, K280M); assay: pNPP enzyme kinetics, K280M variant; format: biochemical; details: TCPTP K280M vs wild type
T5 sequence (P17706 1-317 K280M): T1 sequence (P17706 1-317) with K280M
Summary of the method: as §2

PTP1B Q290R = target: T6, PTP1B Q290R (Homo sapiens, UniProt P18031, Q290R); assay: pNPP enzyme kinetics, Q290R variant; format: biochemical; details: PTP1B Q290R vs wild type
T6 sequence (P18031 1-321 Q290R): T2 sequence (P18031 1-321 M282K) with K282M, Q290R
Summary of the method: as §2

TCPTP [3] = target: T1, TCPTP; details: read-out: IC50 for TCPTP; previously reported; cited from earlier work
TCPTP L158F = target: T7, TCPTP L158F (Homo sapiens, UniProt P17706, L158F); assay: pNPP enzyme kinetics, L158F variant; format: biochemical; details: TCPTP L158F vs wild type
T7 sequence (P17706 1-317 L158F): T1 sequence (P17706 1-317) with L158F

PTP1B [4] = target: T4, PTP1B; details: cited from earlier work; for selectivity: inhibits PTP1B more potently than TCPTP (fold): PTP1B over TCPTP
TCPTP R288Q = target: T8, TCPTP R288Q (Homo sapiens, UniProt P17706, R288Q); assay: pNPP enzyme kinetics, R288Q variant; format: biochemical; details: TCPTP R288Q vs wild type
T8 sequence (P17706 1-317 R288Q): T1 sequence (P17706 1-317) with R288Q
Summary of the method: as §2

PTP1B [5] = target: T4, PTP1B; assay: pNPP enzyme kinetics, inhibition by amorphadiene; format: biochemical; details: this study
Summary of the method: as §1

| SMILES | IC50 (TCPTP [1]) [µM] | effect of mutation on potency (IC50) (PTP1B M282K) | IC50 of L158F mutant compared with wild type (PTP1B L158F) | occupancy of the β site (loc4), observed trajectories (PTP1B [2]; PTP1B with disordered α7 helix) [%] | occupancy of the β site (loc4), observed trajectories (PTP1B [2]; PTP1B with truncated α7 helix) [%] | effect of mutation on IC50 (TCPTP K280M) | effect of mutation on potency (IC50) (PTP1B Q290R) | IC50 (TCPTP [3]) [µM] | IC50 of L158F mutant compared with wild type (TCPTP L158F) | selectivity: inhibits PTP1B more potently than TCPTP (fold) (PTP1B [4]) | IC50 ratio (TCPTP/PTP1B), metric for selectivity (PTP1B [4]; previously reported) | IC50 (PTP1B [4]; read-out: IC50 for PTP1B, previously reported) [µM] | effect of mutation on IC50 (TCPTP R288Q) | IC50 (PTP1B [5]; read-out: IC50 for PTP1B, wild type, pNPP substrate) [µM] | IC50 ratio (TCPTP/PTP1B), metric for selectivity (PTP1B [5]) |
| --- | --- | --- | --- | --- | --- | --- | --- | --- | --- | --- | --- | --- | --- | --- | --- |
| C=C(C)[C@@H]1CC[C@@H](C)[C@@H]2CCC(C)=C[C@@H]21 [AD, amorphadiene] | 27 ± 11.2 | reduced potency | indistinguishable between wild-type and mutant enzymes | 0 | 88 | no effect on the IC50 | reduced potency | 349 ± 77 | indistinguishable between wild-type and mutant enzymes | 5–8 × | 6.6 ± 1.8 | 53 ± 8 | no effect on the IC50 | 7.7 ± 2.4 | 3.5 ± 1.8 |
| CC(C)=CCC=C(C)C1CC=C(C)CC1 (stereo not drawn) [AB, α-bisabolene] | – | – | – | – | – | – | – | – | – | 5–8 × | – | – | – | – | – |
